Hits are enriched below; roughly 4.6% of the tested compounds scored in any of these assays.
NALP1 inh – inhibitors of NALP1 inflammasome in yeast; inhibition, % at 10 µM; S. cerevisiae NALP1/ASC/caspase-1 growth, X-gal OD620, 72 h; 280,000 compounds, 0.61% hits; AID 2071; in the data active = inhibition mostly above about 24%, no sharp cut-off; inactive = mostly below about 32%
NALP3 yeast inh – NALP3 inhibition in yeast | Yeast reconstituted NLRP3/ASC/caspase-1, beta-gal luminescence, 24 h | inhibition, % at 10 µM | 330,000 compounds, 0.39% hits | AID 2825;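 active = inhibition of 50% or more; inactive = inhibition below 50%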;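 note: plate controls were induced DMSO wells for no effect and uninduced yeast grown without galactose for full effect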
PolyA inhibitor – yeast polyadenylation inhibition; S. cerevisiae SKY197-pL101 polyadenylation reporter, beta-gal luminescence; efflux-impaired pdr1/pdr3 knockout yeast; score 100 = 6 SD above DMSO; activity score, % at 12 µM; 300,000 compounds, 0.02% hits; AID 1875;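 active = lowest replicate activity score at least 50, where 100 means six control SD above control mean; inconclusive = lowest score under 50 but half or more replicates reach 50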;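 note: yeast exposed to compound for 9 h at 30 °C; higher score means more reporter readthrough which indicates perturbed polyadenylation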
DSG3 Ab inh – inhibitors of pemphigus antibody binding to human desmoglein-3 | DSG3-coupled beads, scFv-anti-DSG3-GFP binding, flow cytometry; active compounds read low | binding (percent of control), % at 10 µM | AID 588358 | 310,000 compounds, 0.48% hits;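 active = binding more than 3 SD below its plate's average and above zero; inconclusive = below that plate limit but binding exactly zero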;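 note: hits lower antibody fragment binding to DSG3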
Arrestin-AP2 inh – blocks beta-arrestin peptide binding to AP2 adaptin; FITC-arrestin peptide / GST-AP2 beads, flow cytometry; AP2 beta2 appendage carries R879A mutation; inhibition, % at 10 µM; 340,000 compounds, 0.31% hits; AID 504490;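 active = inhibition above a set limit, near 3 SD of compounds lacking own fluorescence, cut at about 54% in these data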;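 note: plate controls were DMSO wells for no effect and 5 µM unlabelled arrestin peptide for full effect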
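System: GST-AP2 R879A glutathione beads. Medium: PBS with 0.05% Tween 20 and 0.1% BSA. Also added: FITC-arrestin peptide, 50 nM. Incubation: 12 min plus 1 h, RT. Measured by: high-throughput flow cytometry of beads, ex 488, em 535 nm. Evaluation: percent drop in bead-associated FITC signal.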
ALR inh – blocks human ALR sulfhydryl oxidase activity. P55789. purified ALR, DTT oxidation, H2O2 HRP-luminol luminescence. inhibition, % (concentration not given with the values). 290,000 compounds, 3.8% hits;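 active = mean replicate inhibition above about 79%, with every replicate also reaching it, limit read from the data; inconclusive = only one of the two criteria met; inactive = mean below limit and not every replicate reaching it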
Target sequence (P55789 whole entry, looked up): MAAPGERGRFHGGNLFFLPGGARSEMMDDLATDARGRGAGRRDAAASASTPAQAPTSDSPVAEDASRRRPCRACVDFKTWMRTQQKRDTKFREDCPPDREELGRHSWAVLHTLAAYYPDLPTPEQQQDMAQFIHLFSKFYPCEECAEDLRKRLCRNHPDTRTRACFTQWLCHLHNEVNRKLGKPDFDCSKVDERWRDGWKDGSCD
The depositor's hits bear a star; i = inactive; ? = inconclusive; · = not tested or not shown.

SMILES | NALP1 inh | NALP3 yeast inh | PolyA inhibitor | DSG3 Ab inh | Arrestin-AP2 inh | ALR inh
CN(C)c1ccc(/C(=N\O)C(F)(F)F)cc1 | 37 | 23 | 14 | 111 | 34 | 98*
O=C(CSc1ccccc1)NCc1ccco1 | -70 | 3 | 18 | 98 | -5 | 49
Cc1ccc(NC(=O)CSc2ccc(C(N)=O)cc2[N+](=O)[O-])cc1C | -10 | 14 | 3 | 69* | 8 | -12
Cc1ccc(C(=O)OCC(=O)Nc2ccccc2N2CCOCC2)cc1 | 18 | 6 | 1 | 97 | -3 | 92*
c1ccc2cc(C3OCC4(CCCC4)CO3)ccc2c1 | · | · | · | 110 | · | ·
CCN(CC)C(=O)Cn1cc(SCC(=O)NC2CCCCC2)c2ccccc21 | · | · | · | 109 | · | ·
Cc1ccn2cc(-c3cccc(S(=O)(=O)N4CCCC4)c3)nc2c1 | -26 | -76 | 7 | · | -11 | 97*
COc1ccc(Cn2nnnc2CN2CCN(c3ccc(OC)cc3)CC2)cc1 | 9 | 15 | 5 | 101 | -2 | 19
COc1cc(C)c(C(=O)Oc2cc(C)c(C(=O)O)c(O)c2C)c(O)c1C | · | 1 | 13 | 101 | -4 | 97*
O=C(CN1CCN(c2ccccc2O)CC1)Nc1ccc([N+](=O)[O-])cc1Br | 25 | -3 | -6 | 94* | 35 | ·
COc1ccc(C(=O)N/C(=C\c2ccccc2)C(=O)Nc2ccc(C(=O)O)cc2)cc1 | 21 | 13 | 14 | 89 | -18 | -12
COc1ccc(OC)c(N)c1 | -17 | 15 | -10 | · | 3 | 12
CCCOc1ccc(/C(O)=C2/C(=O)C(=O)N(CCOC)C2c2cccnc2)cc1 (stereo unspecified) | 31* | 11 | -9 | · | · | -1
c1ccc2c(SCc3cn4ccccc4n3)nncc2c1 | 5 | 23 | -2 | 101 | -6 | 99*
CC(C)Cc1nnc(NC(=O)c2ccc(-n3cncn3)c([N+](=O)[O-])c2)s1 | · | · | · | 102 | · | ·
COc1ccc(C2N(c3cc(Cl)ccc3OC)C(=O)C3CCCN32)cc1 (stereo unspecified) | 41* | 4 | -11 | 115 | 1 | -27
Cc1cccc(-c2nc(CS(=O)CC(=O)NCc3ccco3)c(C)o2)c1 (stereo unspecified) | 11 | 10 | -9 | 101 | 2 | 99*
O=C(O)CCCC(=O)N1N=C(c2c(-c3ccccc3)c3cc(Cl)ccc3[nH]c2=O)CC1c1cccs1 (stereo unspecified) | 20 | · | -1 | 104 | 6 | 87*
CCOC(=O)/C(C#N)=C1\SS/C(=C(/C#N)C(=O)OCC)S1 | 80* | 17 | -4 | · | · | 22
CCC(=O)NNC(=O)Cc1c(C)n(C(=O)c2ccc(Cl)cc2)c2ccc(OC)cc12 | 4 | 10 | 12 | 96 | -7 | -3
COc1ccccc1NC(=O)COC(=O)C1CC2CCCC(C1)C2=O (stereo unspecified) | · | -3 | · | 86 | -14 | -5
O=C(c1ccco1)N1CCN(Cc2ccc(F)cc2)CC1 | 10 | 24 | -15 | 97 | -10 | -2
COc1ccc(NC(=O)CSc2nc3sc4c(c3c(=O)n2-c2ccc(OC)cc2)CCN(C)C4)cc1 | 6 | 5 | 0 | 108 | -9 | 98*
Cc1ccc2c(c1)NC(=O)[C@@]1(C)[C@@H](c3ccccc3)[C@H]3COc4ccccc4[C@@H]3N1C2=O | · | 15 | · | 99 | -4 | ·
COC(C[C@@H]1O[C@H]1[C@H](O)[C@@H](C)OCc1ccccc1)OC | · | 19 | 0 | · | · | -9
SMILES | NALP1 inh | NALP3 yeast inh | PolyA inhibitor | DSG3 Ab inh | Arrestin-AP2 inh | ALR inh
O=C(CCNC(=O)c1ccc([N+](=O)[O-])cc1)NCc1ccco1 | · | 12 | · | · | 2 | ·
CCOC(=O)NC(=O)/C(C#N)=N\Nc1cccc(OC)c1 | 4 | 6 | -20 | 103 | 12 | 98*
CCOC(=O)N/N=C/c1cn(Cc2ccc(F)cc2)c2ccccc12 | · | 13 | 1 | 115 | 10 | -4
c1c2c(cc3sc(N4CCCCC4)nc13)OCO2 | -3 | 17 | -13 | · | 29 | 99*
CC(C)(C)c1ccc(Oc2ccc(N)cn2)cc1 | 0 | -3 | -3 | 101 | 0 | 98*
Cc1cccc(-n2ncc3c2CCCC3NC(=O)CCN2CCCO2)c1C (stereo unspecified) | 7 | 7 | 0 | 110 | 19 | -5
O=C1CC2(CCN1)CCN(Cc1ccccc1)CC2 | · | · | · | 101 | 17 | ·
COc1ccc2c(C)cc(SCC(=O)NC3CCCC3)nc2c1 | · | 48 | · | · | 5 | ·
CC1=CC2=NC(=O)C(c3ccccc3)C(=O)N2C=C1 (stereo unspecified) | · | · | · | 97 | -7 | ·
O=C1CCCc2c1sc1nc3n(c(=O)c21)CCCCC3 | 14 | 6 | 1 | 102 | 9 | -3
O=C(COC(=O)/C=C/c1cccc(F)c1)Nc1ncccn1 | · | 0 | -13 | 83* | 4 | -6
O=S(=O)(c1ccc2c(c1)OCCO2)N1CCN(S(=O)(=O)c2ccco2)CC1 | · | -2 | · | 103 | 11 | -6
CCCC1NC(=O)c2cccnc2-n2c1nc1cc(F)c(F)cc1c2=O (stereo unspecified) | · | · | · | 107 | · | ·
Cc1nnc(SCC(=O)Nc2ccc(OC(F)F)c(Cl)c2)n(N)c1=O | · | 1 | · | · | -11 | 99*
COc1ccc(/C=C(\C#N)C(=O)Nc2cccnc2)cc1 | 17 | 3 | 1 | 100 | 2 | -1
Cc1c2cc(O)c(=O)cc-2oc2cc(O)c(O)cc12 | 1 | 10 | -1 | i | -252 | 93*
C#CCN1C=C(C(=O)OCC)C(C)N(Cc2ccccc2I)S1(=O)=O (stereo unspecified) | · | · | · | 95 | -6 | ·
COc1cccc(C(=O)C2CN(c3ccccc3)CC2c2ccc(Cl)cc2)c1 (stereo unspecified) | 12 | -5 | 8 | 101 | -3 | 97*
CCN1C(=O)N(CC)c2cccc3cccc1c23 | -3 | 35 | -11 | 95 | 2 | -15
COc1ccc(O)c(/C=C(\C#N)C(=O)Nc2cccnc2)c1 | 18 | 23 | -11 | 95 | 8 | 98*
COc1ccc(NC2CCCN(C(=O)c3ccccc3C(F)(F)F)C2)cc1 (stereo unspecified) | -1 | 26 | 1 | 104 | -6 | 99*
COc1ccc(CSCC(=O)Nc2ccccc2)cc1[N+](=O)[O-] | 30 | 1 | 24 | 119 | -10 | 99*
CC(=O)/C=C\c1cn(-c2ncc(C(F)(F)F)cc2Cl)c2ccccc12 | 40 | 10 | -13 | ? | 0 | 26
Nc1nc(-c2c[nH]c3ccccc23)cs1 | 23 | -10 | 13 | · | 15 | 87*
O=C(CSc1ccc(-c2ccco2)nn1)Nc1ccc(F)cc1F | -1 | -1 | -12 | 107 | -8 | -3

Assay outcomes as filed in PubChem.
